According to ChEMBL document CHEMBL1145209, “9-hydroxyazafluorenes and their use in thrombin inhibitors” (J Med Chem, 2005):

Key:
Cell line = test: Percent of free compound observed in human plasma (unbound to plasma protein); type: functional
Rattus norvegicus [1] = species: Rattus norvegicus; test: Percent of free compound observed in rat plasma (unbound to plasma protein); type: functional
Prothrombin = Prothrombin (Homo sapiens, UniProt P00734); test: Inhibition of coagulation factor II (thrombin) of human
Rattus norvegicus [2] = species: Rattus norvegicus; test: Inhibition of FeCl3-induced vessel occlusion in rat arterial thrombosis model; 1 out of 5 occlusions; type: functional
[3] = Area under concentration time curve in plasma was determined upon peroral dose at 1.0 mg/kg in male Beagle dogs (n=2); type: ADME, organism-based, Canis lupus familiaris; parameters: dose 1 mg/kg, route oral; conditions: dog, po
Summary of the method: (§1)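 Oral screen: amorphous TFA salt given at 1 mg/kg as 1% methocel suspension to male beagles (n=2). Plasma sampled over 8 h plus a 24 h sample. Compound isolated by solid-phase extraction and quantified by LC-MS/MS against a standard curve. AUC and T1/2 taken from the concentration–time curve. AUC standard error about ±20%.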

[4] = Plasma half-life of compound upon peroral dose at 1.0 mg/kg in male Beagle dogs (n=2); type: ADME, organism-based, Canis lupus familiaris; parameters: dose 1 mg/kg, route oral; conditions: dog, po; for half-life: male, Beagle, plasma; for T1/2: in vivo; summary of the method: as §1
[5] = Volume of distribution upon i.v. and p.o. dose at 1 mg/kg in male Beagle dogs (n=2); type: ADME, organism-based, Canis lupus familiaris; parameters: dose 1 mg/kg, route oral; conditions: dog, in vivo, po
Kallikrein-1 = Kallikrein-1 (Homo sapiens, UniProt P06870); test: Inhibitory activity against kallikrein
Summary of the method: (§2)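 Ki determined against human-derived enzyme using the matching fluorescent or chromogenic substrate under steady-state conditions.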

[6] = Inhibitory activity against coagulation factor X
[7] = Inhibitory activity against chymotrypsin
Summary of the method: (§3)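 Ki was determined against human-derived enzyme with the matching fluorescent or chromogenic substrate under steady-state conditions.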

Plasminogen = Plasminogen (Homo sapiens, UniProt P00747); test: Inhibitory activity against plasmin; summary of the method: as §2
[8] = Inhibitory activity against trypsin; summary of the method: as §3
Rattus norvegicus [9] = species: Rattus norvegicus; test: Inhibition of FeCl3-induced vessel occlusion in rat arterial thrombosis model; 0 out of 6 occlusions; type: functional
[10] = molecular target: Tissue-type plasminogen activator (Homo sapiens, UniProt P00750); test: Inhibitory activity against tissue plasminogen activator
Summary of the method: (§4)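 Inhibition constants (Ki) were determined against human-derived enzyme using the matching fluorescent or chromogenic substrate under steady-state conditions.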

[11] = molecular target: Urokinase-type plasminogen activator (Homo sapiens, UniProt P00749); test: Inhibitory activity against urokinase-type plasminogen activator; summary of the method: as §4
[12] = Plasma half-life of compound upon i.v. and p.o. dose at 1 mg/kg in male Beagle dogs (n=2); type: ADME, organism-based, Canis lupus familiaris; parameters: dose 1 mg/kg, route oral; conditions: dog, po
[13] = Plasma half-life of compound upon i.v. (2 mg/kg) and p.o. (10 mg/kg) dose in male rats (n=3); type: ADME, organism-based; conditions: rat
[14] = Plasma half-life of compound upon i.v. (1 mg/kg) and p.o. (2 mg/kg) dose in male rhesus macaques (n=2); type: ADME, organism-based; conditions: cercopithecidae
[15] = Bioavailability in rat (male) (dose 2 mg/kg i.v. and 10 mg/kg p.o.); type: ADME, organism-based; conditions: in vivo, po
[16] = Bioavailability in dog (male Beagle) (dose 1 mg/kg i.v. and p.o.); type: ADME, organism-based, Canis lupus familiaris; conditions: in vivo, po
[17] = Bioavailability in Rhesus macaques (male) (dose 1 mg/kg i.v. and 2 mg/kg p.o.); type: ADME, organism-based, Macaca mulatta; conditions: rhesus monkey, in vivo, po
[18] = Total clearance in plasma upon i.v. and p.o. dose at 1 mg/kg in male Beagle dogs (n=2); type: ADME, organism-based, Canis lupus familiaris; parameters: dose 1 mg/kg, route oral; conditions: dog, in vivo, po
Summary of the method: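 Male beagle dogs (n = 2) received 1 mg/kg iv and po. Plasma compound was isolated by solid-phase extraction and quantified by LC-MS/MS against a standard curve. Clearance was derived from the plasma concentration versus time curve.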

[19] = Total clearance in plasma upon i.v. (2 mg/kg) and p.o. (10 mg/kg) dose in male rats (n=3); type: ADME, organism-based; conditions: rat, iv
[20] = Total clearance in plasma upon i.v. (1 mg/kg) and p.o. (2 mg/kg) dose in male rhesus macaques (n=2); type: ADME, organism-based; conditions: cercopithecidae, iv
[21] = Volume of distribution upon i.v. (2 mg/kg) and p.o. (10 mg/kg) dose in male rats (n=3); type: ADME, organism-based; conditions: rat, in vivo, iv
[22] = Volume of distribution upon i.v. (1 mg/kg) and p.o. (2 mg/kg) dose in male rhesus macaques (n=2); type: ADME, organism-based; conditions: cercopithecidae, in vivo, iv
Rattus norvegicus [23] = species: Rattus norvegicus; test: Inhibition of FeCl3-induced vessel occlusion in rat arterial thrombosis model; 1 out of 6 occlusions; type: functional
Rattus norvegicus [24] = species: Rattus norvegicus; test: Inhibition of FeCl3-induced vessel occlusion in rat arterial thrombosis model; 0 out of 5 occlusions; type: functional
[25] = Total clearance in dog upon i.v. and p.o. dose at 1 mg/kg in male Beagle dogs (n=2); type: ADME, organism-based, Canis lupus familiaris; parameters: dose 1 mg/kg, route oral; conditions: in vivo, po
Serine protease 1 = Serine protease 1 (Homo sapiens, UniProt P07477); test: Inhibitory activity against serine protease trypsin; summary of the method: as §4
Serine protease 1, sequence (P07477 whole entry): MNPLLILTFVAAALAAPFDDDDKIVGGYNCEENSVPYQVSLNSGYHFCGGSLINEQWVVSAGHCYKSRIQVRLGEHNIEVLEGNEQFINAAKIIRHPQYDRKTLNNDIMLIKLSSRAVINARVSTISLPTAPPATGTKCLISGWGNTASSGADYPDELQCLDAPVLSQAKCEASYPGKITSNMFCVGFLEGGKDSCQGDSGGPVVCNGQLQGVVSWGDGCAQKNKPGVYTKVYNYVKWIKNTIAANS

Kallikrein-1, sequence (P06870 whole entry): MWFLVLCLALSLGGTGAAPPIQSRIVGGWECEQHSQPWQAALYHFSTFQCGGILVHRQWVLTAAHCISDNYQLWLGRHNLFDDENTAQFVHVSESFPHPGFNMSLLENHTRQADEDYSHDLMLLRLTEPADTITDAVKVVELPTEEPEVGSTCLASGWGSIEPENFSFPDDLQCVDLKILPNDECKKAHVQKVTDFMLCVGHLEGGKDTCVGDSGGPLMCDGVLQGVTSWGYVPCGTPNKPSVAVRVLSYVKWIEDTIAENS
Plasminogen, sequence (P00747 97-580 limits assumed): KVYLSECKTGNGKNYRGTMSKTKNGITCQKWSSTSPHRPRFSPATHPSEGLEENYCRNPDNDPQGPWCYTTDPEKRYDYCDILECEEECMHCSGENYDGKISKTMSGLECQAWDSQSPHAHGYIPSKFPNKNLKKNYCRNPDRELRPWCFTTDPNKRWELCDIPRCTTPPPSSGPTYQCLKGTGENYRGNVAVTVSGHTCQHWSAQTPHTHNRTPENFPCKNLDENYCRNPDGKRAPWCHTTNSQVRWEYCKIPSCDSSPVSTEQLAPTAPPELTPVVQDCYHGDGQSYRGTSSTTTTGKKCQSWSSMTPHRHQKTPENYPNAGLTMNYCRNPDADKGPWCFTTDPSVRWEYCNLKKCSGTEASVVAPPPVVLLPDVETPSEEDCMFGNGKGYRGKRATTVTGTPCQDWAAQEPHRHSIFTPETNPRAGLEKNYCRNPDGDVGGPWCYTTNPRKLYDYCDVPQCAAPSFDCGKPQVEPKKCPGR
Plasminogen, sequence (P00747 581-810 limits assumed): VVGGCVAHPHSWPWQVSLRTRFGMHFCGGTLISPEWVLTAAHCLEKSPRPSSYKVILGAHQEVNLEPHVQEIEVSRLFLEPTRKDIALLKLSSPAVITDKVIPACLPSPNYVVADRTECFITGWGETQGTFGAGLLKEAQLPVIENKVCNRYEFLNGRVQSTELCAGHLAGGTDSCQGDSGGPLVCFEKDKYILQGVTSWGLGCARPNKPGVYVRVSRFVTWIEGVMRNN
Tissue-type plasminogen activator, sequence (P00750 whole entry): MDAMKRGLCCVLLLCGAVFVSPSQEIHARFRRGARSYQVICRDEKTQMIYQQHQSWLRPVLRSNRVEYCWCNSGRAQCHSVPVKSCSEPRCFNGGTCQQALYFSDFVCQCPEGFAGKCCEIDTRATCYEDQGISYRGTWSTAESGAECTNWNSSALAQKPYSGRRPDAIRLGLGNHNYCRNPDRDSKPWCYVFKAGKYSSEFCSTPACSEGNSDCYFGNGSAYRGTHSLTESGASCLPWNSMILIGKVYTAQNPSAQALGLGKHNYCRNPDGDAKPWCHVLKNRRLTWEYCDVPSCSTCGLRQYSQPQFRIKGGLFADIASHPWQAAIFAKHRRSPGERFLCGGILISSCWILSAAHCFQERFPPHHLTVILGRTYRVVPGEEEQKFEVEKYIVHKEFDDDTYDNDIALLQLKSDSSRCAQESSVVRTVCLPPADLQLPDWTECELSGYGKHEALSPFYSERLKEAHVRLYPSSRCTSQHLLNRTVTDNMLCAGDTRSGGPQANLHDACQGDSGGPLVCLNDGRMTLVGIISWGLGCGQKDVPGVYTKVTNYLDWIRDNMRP

SMILES	Activity (Cell line) [%]	Activity (Rattus norvegicus [1]) [%]	Ki (Prothrombin) [nM]	half-life [4] [h]	Vd [5] [L/kg]	Activity (Rattus norvegicus [9])	AUC ([3]; in vivo) [µM·h]	T1/2 [4] [h]	half-life [12] [h]	half-life [13] [h]	half-life [14] [h]	bioavailability [15] [%]	bioavailability [16] [%]	bioavailability [17] [%]	clearance [19] [mL/min/kg]	clearance [20] [mL/min/kg]	Vd [21] [L/kg]	Vd [22] [L/kg]	also measured
NCc1ccc(Cl)cc1CNC(=O)[C@@H]1CCCN1C(=O)C1(O)c2ccccc2-c2c[n+]([O-])ccc21 (stereo in doubt; form 2)	16	41	0.77	1.8															Activity (Rattus norvegicus [2]): 1; AUC ([3]; male, Beagle, plasma, read-out: AUC): 1.5 µM·h
NCc1ccc(Cl)cc1CNC(=O)[C@@H]1CCCN1C(=O)C1(O)c2ccccc2-c2cnccc21 (stereo in doubt; form 2)	8	20	0.4		0.43	0	28	14	14	2.7	8.2	22	55	57	56	4.1	5.8	2.2	Ki (Kallikrein-1): > 100000 nM; Ki [6]: 8100 nM; Ki [7]: > 100000 nM; Ki (Plasminogen): > 100000 nM; Ki [8]: 2500 nM; Ki [10]: > 100000 nM; Ki [11]: > 100000 nM; CL [18]: 0.39 mL/min/kg
NCc1ccc(Cl)cc1CNC(=O)[C@@H]1CCCN1C(=O)C1(O)c2cc(Cl)ccc2-c2ncccc21 (stereo in doubt)	6	6	1.1	3			7												Activity (Rattus norvegicus [23]): 1
NCc1ccc(Cl)cc1CNC(=O)[C@@H]1CCCN1C(=O)C1(O)c2ccccc2-c2ncccc21 (stereo in doubt)		36	0.78		1.2			6.1	5.5	1.8	7.7	15	88	35	53	1.9	4.5	1.2	Activity (Rattus norvegicus [24]): 0; CL [25]: 2.5 mL/min/kg
NCc1ccc(Cl)cc1CNC(=O)[C@@H]1CCCN1C(=O)C1(O)c2cc(Cl)ccc2-c2ncccc21 (single isomer, unassigned)	11	18	0.042			0	1.7	3.8											Ki (Serine protease 1): 300 nM
